Source: PubChem BioAssay
Hits are enriched below; roughly 3% of the tested compounds scored in any of these assays.
HSF1 activator = HSF-1 activators, primary screen, NIH3T3-HGL cells, MG132 stress, luminescence, single point; NIH3T3-HGL HSF-1 luciferase reporter, 8 h; 100% = twice DMSO control signal; activation, % at 9 µM; hit rate 1.7% among 300,000; AID 504408, 2011;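 active = mean replicate activation of at least 50% with a set share of replicates each reaching 50%; inconclusive = only one of those two conditions met; inactive = mean below 50% and too few replicates reaching it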;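 also: 0% = median of the neutral control wells and 100% = twice that signal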
T cruzi inh = inhibitors of intracellular T. cruzi growth, primary screen, luminescence, NIH3T3 host cells. T. cruzi beta-gal in NIH3T3, 90 h. inhibition, % (concentration not given with the values). hit rate 1.4% among 300,000;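 active = mean inhibition across valid replicates above about 55%, limit read from the data; inconclusive = mean below that limit but half or more replicates reach it; inactive = mean below it, under half of replicates reach it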;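 also: signal also drops with host cell toxicity which is not excluded here; 0% = plate median of DMSO wells and 100% = zero luminescence signal; higher percent means less beta-gal luminescence so fewer parasites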
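Read-out: Parasite load inhibition, % | Test system: Mouse NIH/3T3 fibroblasts infected with β-gal-expressing T. cruzi Tulahuen C4 | Amount: 5,000 cells/well | Medium: DMEM, 2% fetal bovine serum | Signal: GalScreen β-gal luminescence, detergent lysis, 60 min | Timing: 3 h attach, ≥90 h co-culture | Also added: Tulahuen C4 trypomastigotes, 5000/well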
Glyco luc inh = increase of ERlucT glycosylation luciferase signal, primary screen, N-linked glycosylation inhibitor project, D54 ERlucT cells, luminescence, set 2. D54 ERlucT glycosylation luciferase reporter, 24 h; percent of 100 nM tunicamycin response. reporter increase, % at 12.5 µM. hit rate 0.23% among 360,000;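 active = mean luciferase reporter signal, scaled so untreated is 0 and the glycosylation-blocking control 100, at or above a set limit in every replicate; inconclusive = mean reaches the limit but not every replicate does; inactive = mean below the limit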;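 also: luciferase carries N-glycosylation sites so blocking glycosylation raises the light; 0% = median of neutral control wells and 100% = median of 100 nM tunicamycin wells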
PfHsp90 set2 = growth inhibition of PfHsp90-expressing yeast, primary screen, antimalarial PfHsp90 inhibitor project, S. cerevisiae, BacTiter-Glo luminescence, single point, set 2; BacTiter-Glo ATP, 48 h; yeast lacking PDR1 and PDR3 efflux regulators; inhibition, % at 9.4 µM; hit rate 0.32% among 310,000;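 active = every replicate shows inhibition above about 80%, whatever the replicate mean, limit read from the data; inconclusive = mean inhibition reaches the set limit but some replicate falls short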;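 also: 0% = DMSO neutral controls and 100% = 20 µM radicicol positive controls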
PvdQ inh = P. aeruginosa PvdQ acylase inhibitors, primary screen, biochemical, fluorescence, plate reader and imaging, single point; hit rate 0.063% among 340,000; purified PvdQ acylase; inhibition, % at 10 µM; AID 488965, 2010; in the data active = inhibition above about 30%, passing the limit was not always enough; inconclusive = no clear call, values can overlap the other calls;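 also: 0% = vehicle neutral wells and 100% = reference inhibitor wells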
CaV13 FRET inh = Disruptors of the CACNA1D IQ motif to Ca2+-dependent inactivation inhibitor domain association, primary screening, Förster resonance energy transfer in intact living …. HEK cells, CFP/YFP FRET ICDI-IQ, plate reader, 10 min; percent FRET-ratio fall versus neutral wells. inhibition, % at 12.3 µM. hit rate 0.098% among 340,000;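 active = mean replicate inhibition of at least 30% and at least 1% of replicates passing that level; inconclusive = only one of the two criteria is met; inactive = neither criterion is met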;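 also: 0% = median of the neutral control wells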
Starred values were filed as active, the others as inactive; ? = inconclusive; nt = not tested or not shown; + = active, no number.

SMILES	HSF1 activator	T cruzi inh	Glyco luc inh	PfHsp90 set2	PvdQ inh	CaV13 FRET inh
O=C1CC(N2CCC(c3nc4ccccc4[nH]3)CC2)C(=O)N1c1ccccc1F (stereo not given)	177*	4	0	11	12	-2
O=C(Nc1nnc(SCc2ccc(F)cc2)s1)c1ccccn1	223*	42	0	101*	-19	-5
Cc1cccc(C)c1NC(=O)C(C)N1CCCC1 (stereo not given)	75*	1	1	1	9	-5
O=C(Nc1ccccc1Cl)c1cccs1	2	-17	1	-23	-15	-3
Fc1ccccc1-c1nc(-c2ccc(Cl)cc2)no1	30	-10	-6	-9	12	-5
CCCCNC(=O)C1(C)CCN1C(=O)c1ccc(OC)c(C(F)(F)F)c1 (stereo not given)	nt	nt	3	nt	nt	-16
Cc1ccnc(NC(=O)Nc2ccc(F)cc2)c1	61*	1	-6	-7	-13	nt
COc1ccc(-c2cc(C(F)(F)F)nc(S(=O)(=O)CCCC(=O)Nc3cccc(O)c3)n2)cc1OC	260*	-41	-9	nt	nt	-6
CNc1cccc(-c2cccc(C(=O)N3CCOCC3)c2)n1	nt	nt	-2	nt	nt	-6
COC(=O)CCN1CCC(c2cc(-c3cccc(C(F)(F)F)c3)n[nH]2)CC1	4	9	2	12	12	-19
O=C(C=Cc1ccc(OCc2ccccc2)cc1)c1c(F)cccc1F	nt	nt	nt	nt	nt	-6
CCOC(=O)N1CCN(c2cc(N3CCOCC3)c(F)cc2[N+](=O)[O-])CC1	-4	5	0	-20	-7	-6
CC1(C)CC(=O)C2=C(C1)c1c(ccc3ccccc13)NC2c1ccco1 (stereo not given)	92*	12	1	-38	-12	-10
CCc1cc(C(=O)c2ccc(OC)cc2)c(N)s1	59*	12	1	-3	-14	-1
COc1ccc(-c2cc3ccccc3oc2=O)cc1NC(=S)NC(=O)c1ccc2c(c1)OCCO2	9	24	70*	-14	-5	-4
O=C(Nc1ccccc1N1CCCC1)c1ccc(Br)o1	-12	-23	-1	nt	-5	-7
O=C(NNc1c2ccccc2nc2ccccc12)c1cccc(O)c1	29	-12	10	-1	4	-4
CCN1/C(=C/c2ccc3cccc(C)c3[n+]2CC)Sc2ccccc21	-14	58*	?	-15	5	-16
O=C(Nc1ccccc1Cl)c1ccc(-c2ccccn2)s1	68*	12	-2	-17	-5	5
COc1ccc(C(CCN2CCOCC2)c2c(O)cc(OC)cc2OC)cc1 (stereo not given)	-10	-14	-1	-18	-11	-17
COc1ccccc1Cc1c(-c2ccc(C#N)cc2)nc2c(C)cc(Br)cn12	nt	nt	2	nt	nt	-6
CN1CCN(c2ncnc3sc(-c4ccccc4)cc23)CC1	6	74*	2	2	-4	-3
Cc1cc(=O)[nH]c(N/N=C/c2c(C)nn(-c3ccccc3)c2Cl)n1	38	-24	-3	-36	-7	-5
Cc1ccc(/C=C/C(=O)Nc2ccc(S(=O)(=O)Nc3cc(C)nc(C)n3)cc2)cc1	64*	-3	2	-5	-5	-6
Cc1ccnc(NC(=O)c2cc3cc(F)ccc3s2)c1	72*	-9	-11	3	-6	-3
SMILES	HSF1 activator	T cruzi inh	Glyco luc inh	PfHsp90 set2	PvdQ inh	CaV13 FRET inh
NC(=O)c1ncn([C@@H]2O[C@H](C(=O)Nc3ccc(Oc4ccccc4)nc3)[C@@H](O)[C@H]2O)n1	nt	nt	nt	nt	nt	-3
COC(C(=O)Nc1ccc(S(=O)(=O)Nc2ccc(F)cc2)cc1)c1ccccc1 (stereo not given)	17	-7	-4	-34	-16	-6
CC(C)(CNc1ccc(S(=O)(=O)C(F)(F)F)cc1[N+](=O)[O-])N1CCOCC1	9	55*	-5	-10	10	-6
Cc1cc(NC(=O)Cc2c(C)[nH]c3ccccc23)ccc1Oc1cccnc1	nt	nt	nt	nt	nt	-2
COc1ccc2c(c1)[C@H]1[C@H](CO2)[C@H](c2ccccc2)[C@]2(C)C(=O)Nc3ccc(Br)cc3C(=O)N12	nt	nt	41*	+	13	-12
O=C(NCc1ccccc1)C(c1ccco1)N1CCN(c2ccccc2F)CC1 (stereo not given)	nt	nt	nt	nt	nt	-9
c1ccc(Nc2nc(-c3ccccc3)ns2)cc1	59*	16	-7	-1	14	-3
Cc1ccc(CN2CCC(c3cc(-c4cccs4)n[nH]3)CC2)cc1	11	?	-6	11	-14	-5
O=C(Nc1ccc(-c2csc(Nc3cccc(C(F)(F)F)c3)n2)cc1)c1ccccc1	27	79*	-11	-3	-14	-4
COc1ccc(NC(=O)c2ccc3ccccc3c2)cc1	62*	-10	-12	-28	-6	1
O=S1(=O)N[C@H](Cc2ccccc2)COc2cc(N3CCOCC3)ccc21	nt	nt	nt	nt	nt	-6
O=S(=O)(Nc1ccc2c(c1)nc1n2CCN(Cc2ccccc2)C1)c1ccc(Cl)cc1	67*	16	-4	nt	1	-5
C#Cc1cccc(Nc2nc(NCc3ccccc3OC)nc3ccsc23)c1	nt	nt	-7	nt	nt	-6
Cn1c(CNc2ccc(Cl)cc2)nnc1SCc1ccccc1	19	0	0	121*	5	-3
CC(=O)N=c1sccn1CC(=O)c1ccc([N+](=O)[O-])cc1	58*	-14	4	-7	10	-5
Cc1cc(C)c(S(=O)(=O)c2cc(F)ccc2C)c(Cl)n1	-4	65*	1	1	9	-3
Cc1ccc(-c2[nH]ncc2C(=O)c2ccc(Br)cc2)c(O)c1	71*	-3	-2	-4	-4	-10
O=C(NC1=C(Nc2ccc(Cl)cc2)C(=O)c2ccccc2C1=O)c1ccccc1	13	5	-6	-57	-8	-13
Cc1cc(NC(=O)c2ccc(C)c([N+](=O)[O-])c2)no1	-47	-12	4	-10	-8	1
COCCCNC(=O)c1ccc2c3c(onc13)-c1ccccc1C2=O	139*	16	15	-5	-6	nt
CN1/C(=C\C(=S)NC(=O)c2cccc(Br)c2)C(C)(C)c2ccccc21	-3	47	-4	-5	19	-16
Nc1[nH]c(C(=O)c2ccc(Br)cc2)c(-c2ccncc2)c1C(=O)c1ccccc1	nt	nt	nt	nt	nt	-15
